Consider one compound from ChEMBL document CHEMBL4411297, “Discovery, synthesis and anti-atherosclerotic activities of a novel selective sphingomyelin synthase 2 inhibitor” (Eur J Med Chem, 2019).

Data set [1] has as its system Mus musculus. Nature of the data set: Anti-atherosclerotic activity in apoE knockout mouse fed with western-type diet assessed as reduction in lesions in proximal aorta at 40 mg/kg/day, ig for 7 weeks by hematoxylin and eosin staining-based assay relative to control. Type of data set: functional. More on the design: scale not given: the % may be the effect or the level left. The gist of the method: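 ApoE KO mice fed Western-type diet, then given 12.5 or 40 mg/kg/day by gavage in 30% PEG-400/10% DMSO/0.9% NaCl for 7 weeks. Aortic root: H&E-stained 4 µm sections, mean lesion area from 6 sections per animal. Whole aorta: en face Oil Red O staining, percentage of area stained. Compared with vehicle, n = 10.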

The nature of data set [2]: Apparent volume of distribution during terminal phase in C57BL/6J mouse at 100 mg/kg/day, ig by HPLC-MS/MS analysis. The data set is classed as ADME, organism-based. The note with it: in vivo, po, read-out: Vz/F. In short, it runs like this:
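Male C57BL/6J mice, six to eight weeks old, about 20 g, fasted 12 h with free water. Given a single intragastric dose of 25, 50 or 100 mg/kg in 10% DMSO/30% PEG-100/0.9% NaCl. Blood taken retro-orbitally at 5 min to 8 h. Plasma protein-precipitated with methanol plus internal standard, then HPLC-MS/MS on a C18 column. Noncompartmental analysis, n = 6.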

On to `CCc1ccccc1COc1ccccc1C(=O)Nc1cccnc1`, for which the Activity in data set [1] was found to be 50%. In addition, in data set [2], the Vd/F came to 28.8 L.
